Test system: E. coli BW25113 ΔtolC growth inhibition, OD615
Test: E. coli ΔtolC antibacterial growth inhibition – strain BW25113 ΔtolC::kan, dose response (AID 617)
How it was run: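 Material: E. coli BW25113 ΔtolC::kan bacteria; input: inoculum from 1:1000-diluted 1.5 h subculture; medium: kanamycin-containing LB broth, 50 µg/mL; dosing: compounds in serially diluted dose-response series; incubation: 20 h exposure at 37 °C; measured by: absorbance at 615 nm; control set: chloramphenicol control, 30 µM final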

Structure (SMILES) | IC50 [µM]
CC1Oc2ccccc2N(Cc2ccccc2Cl)C1=O (stereo not drawn) | 27.9
O=C(Nc1ccc(Cl)c(Cl)c1)N1CCSC1c1ccco1 (stereo not drawn) | 5.12
Fc1ccc(-n2c(Cc3ccccc3)nnc2SCc2nc(-c3cccs3)no2)cc1 | 19.1
Cc1ccc2oc(C(=O)NCc3ccc4c(c3)OCO4)c(C)c2c1 | 11.1
Cc1c(-c2nc(N)nc(Nc3ccccc3)n2)oc2ccccc12 | 12.3
O=S(=O)(Nc1ccc2oc(-c3ccccc3)nc2c1)c1ccccc1 | 9.38
O=C(CSc1ncnc2c1oc1ccccc12)N1CCCc2ccccc21 | 15.1
CCN(CC)c1nc(N)c2c(N)nc3c(c2c1C#N)CC(c1ccccc1)O3 (stereo not drawn) | 6.58
CN1C(=O)C2(OCC(COc3ccc(Cl)cc3)O2)c2ccccc21 (stereo not drawn) | 11.1
Cc1ccc(C)c(C(=O)CSc2n[nH]c(-c3ccncc3)n2)c1 | 2
Cc1cc(C)c(C#N)c(SCc2ccc3c(c2)OCO3)n1 | 24.6
O=C(c1ccc(COc2ccccc2Br)o1)N1CCCCCC1 | 98.8
COc1cccc(-c2cc(C(=O)N3CC4(C)CC3CC(C)(C)C4)no2)c1 (stereo not drawn) | 11
Cc1nn(-c2ccccc2)c(Cl)c1C1C(C#N)=C(N)Oc2c1c(=O)oc1ccccc21 (stereo not drawn) | 12
CCOc1ccc2[nH]c3c(N4CCN(c5ccccn5)CC4)ncnc3c2c1 | 12.2
O=C(Oc1ccc2ccccc2c1Cl)N1CCCC1 | 23.2
N#Cc1cn(CCOc2ccccc2F)c2ccccc12 | 16.1
CN1CCCN(C(=O)Cc2c(Cl)cccc2Cl)c2nc3ccccc3nc21 | 13.1
CCN(CC)c1ccc(-c2nn3c(-c4n[nH]c5c4CCC5)nnc3s2)cc1 | 20.8
O=c1c2c(nc3c(-c4cccc5ccccc45)c[nH]n13)CCC2 | 7
COC(=O)c1sccc1NC(=O)c1ccc(Cl)s1 | 4.02
Cc1ccc(-n2c(C)cc(C3N=C(N)Nc4nc5ccccc5n43)c2C)c(C)c1 (stereo not drawn) | 6.62
CCc1ccccc1NS(=O)(=O)c1ccc(SC)cc1 | 41.6

Structure (SMILES) | IC50 [µM]
CC1CCN(c2nc3ccccc3nc2C(C#N)S(=O)(=O)c2ccccc2)CC1 (stereo not drawn) | 9.39
COc1ccc(Cl)cc1CN1CCN(c2nc(C)cc(C)c2C#N)CC1 | 13.2
CS(=O)(=O)N(Cc1nc2sc3c(c2c(=O)[nH]1)CCCC3)C1CCCCC1 | 8.1
CCNc1nc(NC(C)C)nc(N(C#N)Cc2ccccc2)n1 | 18.1
CCOC(=O)c1c(-c2ccc(OC)cc2)oc2ccc(OC(=O)N(C)C)cc12 | 12.9
O=C(Nc1ccccc1N1CCCCC1)c1cccs1 | 12.8
O=C(Nc1ccc(C(F)(F)F)cc1Cl)c1ccc(Cn2cc(Br)cn2)o1 | 9.95
Cc1cccc(-n2ncc3c(N4CC(C)CC(C)C4)ncnc32)c1 (stereo not drawn) | 12.2
COc1cc2c3c(c1)C1(C(=O)N3C(C)(C)C=C2C)C(C#N)=C(N)Oc2cc(O)ccc21 (stereo not drawn) | 6.64
COc1ccc(S(=O)(=O)Nc2ccc(S(=O)(=O)N3CCCCC3)cc2)cc1 | 15
CCOC(=O)N1CCN(c2nc(-c3ccc(F)cc3)cs2)CC1 | 32.4
Brc1ccccc1Cn1c(-c2cncs2)nc2ccccc21 | 10.6
CCOC(=O)c1cccc(NC(=O)Nc2cc(OC)ccc2OC)c1 | 20.5
COc1ccc(NS(=O)(=O)c2ccc3oc(Nc4ccc5c(c4)OCCO5)nc3c2)cc1 | 7.68
CC1CCCN(c2ccc(C(=O)NCCc3ccccc3)cn2)C1 (stereo not drawn) | 49.4
O=C(Nc1nnc(-c2ccccc2Cl)o1)c1ccc(S(=O)(=O)N2CCCCCC2)cc1 | 0.16
Cc1nc(N2CCN(Cc3ccccc3)CC2)nc2c1C(=O)CC(c1ccco1)C2 (stereo not drawn) | 10.6
CCc1ccc(S(=O)(=O)NCCc2csc(-c3ccccc3)n2)s1 | 8.87
Cc1onc(-c2ccccc2)c1C(=O)Nc1nnc(N(C)Cc2ccccc2)s1 | 23.9
c1ccc(-c2nc(CSc3nnc(-c4cccs4)o3)cs2)cc1 | 10.1
Cc1cccc(C(C)(C)C)c1OCCn1ccnc1 | 11.8
O=C(Nc1cccc2cccnc12)c1ccc(Br)o1 | 10.6
Clc1ccc(OCc2nn3c(C4CCCCC4)nnc3s2)cc1 | 9.82

Structure (SMILES) | IC50 [µM]
COc1ccc(OC)c(Nc2nc(-c3cccs3)cs2)c1 | 28.2
Cc1cc(C)c(C#N)c(SCS(=O)c2ccc(C(C)(C)C)cc2)n1 (stereo not drawn) | 40.1
CCOc1ccc2nc(NC(=O)CN3CCC(n4nnc5cc(F)ccc54)CC3)sc2c1 | 15.4
O=S(=O)(Nc1cc(Cl)ccc1N1CCCCC1)c1cccs1 | 12.5
CCCC(=O)c1ccc(N2CCCCCC2)c(F)c1 | 95.6
N#CC1=C(N)NC(SCc2ccccc2)=C(C#N)C12CCCCC2 | 2.12
COc1ccc(NS(=O)(=O)c2cc(C)ccc2NC(=O)c2cc(C)oc2C)cc1 | 58.6
Cc1nn(Cc2ccccc2)c(C)c1C(=O)OCC(=O)c1cc(C)n(C2CC2)c1C | 11.3
CCn1cc(C(=O)OCC(=O)OC2CC(C)CCC2C(C)C)c(=O)c2ccc(C)nc21 (stereo not drawn) | 7.52
CCCCN(CCCC)C(=O)CSc1nnc(-c2cc(OC)c(OC)c(OC)c2)o1 | 27.7
Cc1ccc(Cn2ncn3c(cc4ccccc43)c2=O)cc1 | 14.1
COc1ccc(C(=O)Nc2nc(-c3cccs3)cs2)cc1 | 8.14
CSCc1nnc(NC(=O)c2ccc(S(=O)(=O)N(CC(C)C)CC(C)C)cc2)o1 | 0.3
Cc1ccc(-c2csc3ncnc(Sc4nnc(CN5CCCCCC5=O)o4)c23)cc1 | 21.6
CN(C)S(=O)(=O)N(Cc1ccc(Br)cc1)c1ccccc1 | 12.9
CCOC(=O)c1[nH]c2ccc(F)cc2c1NC(=O)CN1CCN(C/C=C/c2ccccc2)CC1 | 14.8
C=C(C)COc1ccc(-c2nc(N)ncc2-c2ccc(OC)cc2)c(O)c1 | 10.2
Nc1c(C(=O)NCCc2ccccc2)c2nc3ccccc3nc2n1CCN1CCOCC1 | 12.4
CC(C)c1ccc(OCc2nc(-c3ccccn3)no2)c(Br)c1 | 14.9
CCc1cc2cc(C(=O)N3CCN(Cc4ccccc4)CC3)sc2s1 | 10.3
Cc1cc(N2CCC(C)CC2)nc(-n2nc(C)cc2C)n1 | 5.18
Cc1ccccc1Cn1nc(C)c(NC(=O)c2noc3c2CCc2ccccc2-3)c1C | 12.1
CCOc1cc(/C=C(/C#N)c2ccc(F)cc2)ccc1OCc1ccc(C(=O)O)o1 | 4.4

Structure (SMILES) | IC50 [µM]
COc1cc(NS(=O)(=O)c2ccc(Br)cc2)c(OC)cc1NC(=O)c1ccco1 | 25.3
CCCCn1c(N2CCC(Cc3ccccc3)CC2)nc2c1c(=O)[nH]c(=O)n2C | 5.96
c1ccc(-c2noc(-c3cccc4ccccc34)n2)cc1 | 101
COC(=O)c1cc(C(=O)CSc2nc(C)cc(C)n2)ccc1O | 4.31
CCCOc1ccc(C(=O)N2CCN(c3ccc(NC(=O)CC)cc3Cl)CC2)cc1 | 14.6
O=C(Nc1ccccc1N1CCCCC1)c1cccc(F)c1 | 15.2
CN(C1CCCCC1)S(=O)(=O)c1ccc(NC(=O)c2ccc(Br)o2)cc1 | 10.6
O=C(Nc1cccc(Cl)c1)Nc1nccs1 | 11
CCCc1nc2sc3ccccc3c(=O)c2c(=O)n1Cc1ccco1 | 5.73
CC1=C(C(=O)OC2CCCCCC2)C(c2ccc(C)o2)C2=C(CCCC2=O)N1 (stereo not drawn) | 6.35
O=C(Nc1nnc(-c2ccccc2)o1)c1ccc(Cl)cc1 | 0.17
COc1ccc(-c2noc(CN3CCC(Cc4ccccc4)CC3)n2)cc1 | 17.2
CCSc1nnc(NC(=O)c2ccccn2)s1 | 4.66
CCOC(=O)c1ccc(NC(=O)CSc2nc(SC)ns2)cc1 | 9.73
CCSC1=C(C#N)C(c2ccc(Cl)cc2)C2=C(CCCC2=O)N1 (stereo not drawn) | 8.21
Cc1noc(NS(=O)(=O)c2ccc(NC(=O)Nc3ccc(Cl)c(Cl)c3)cc2)c1C | 4.51
CCC(C)(C)n1nnnc1C(c1cc2ccc(C)cc2[nH]c1=O)N(Cc1cccnc1)Cc1ccco1 (stereo not drawn) | 15.2
C=C(C)COc1ccc(-c2n[nH]c(C)c2Oc2ccccc2OC)c(O)c1 | 8.36
O=C(Nc1ccc2c(c1)CCC2)C1COc2ccccc2O1 (stereo not drawn) | 12.2
COc1ccc(-c2[nH]ncc2-c2ccc(Cl)cc2)c(O)c1 | 4.52
Cc1ccc(C)n1-n1c(C)nc2sc3c(c2c1=O)CCCCC3 | 69.2
CCN(CCNC(=O)C1CCN(Cc2nc(-c3cccc(Cl)c3)oc2C)CC1)c1ccccc1 | 8.04
CCOC(=O)c1sc(NC(=O)c2c(C)nn(Cc3ccccc3)c2C)cc1C | 9.35

Structure (SMILES) | IC50 [µM]
c1ccc(-c2nc(N3CCCCCC3)c3ccccc3n2)nc1 | 1.68
c1ccc(Cn2nnnc2C(c2cccs2)N2CCCCCC2)cc1 (stereo not drawn) | 9.47
O=S(=O)(Nc1ncnc2sc3c(c12)CCC3)c1ccc(Cl)s1 | 5.93
COc1ccc(C2c3sc(=O)[nH]c3SC3C4CCC(C4)C23)cc1 (stereo not drawn) | 10
Cc1ccc2nc(NC(=O)CNS(=O)(=O)c3ccc(Br)s3)sc2c1 | 47.7
CC(C)(C)c1ccc(C(=O)CCCSC2=C(C#N)C(c3ccco3)C3=C(CCCC3=O)N2)cc1 (stereo not drawn) | 1.77
Cc1nnc(NC(=O)c2ccc(S(=O)(=O)N(C)Cc3ccccc3)cc2)o1 | 3.87
COc1ccc(-n2c(C)cc(C(=O)COC(=O)Cn3cnc4ccccc43)c2C)cc1 | 3.33
COc1ccc(-c2nnc(NC(=O)c3ccc(S(=O)(=O)N4COCC4(C)C)cc3)o2)cc1 | 0.52
COc1ccc(-c2[nH]ncc2Oc2ccccc2OC)c(O)c1 | 10.5
CCCCSC1=C(C#N)C(c2ccccc2C)C(C(=O)OCC)C(=O)N1 (stereo not drawn) | 11.5
CC(OC(=O)c1ccccc1NCc1ccco1)C(=O)Nc1ncc(Cl)cc1Cl (stereo not drawn) | 39.1
Cc1cc(S(=O)(=O)N2CCN(c3ccccc3C)CC2)ccc1F | 14.6
Fc1ccc(-c2cc(C(F)(F)F)nc(NCC3CCCO3)n2)cc1 (stereo not drawn) | 20.7
Cn1c(=O)n(CCCOc2ccc(Br)cc2)c2ccccc21 | 13.8
CSCSC1=C(C#N)C(c2ccc(Cl)cc2)C(C(C)=O)=C(C)N1 (stereo not drawn) | 9.12
CC(C)(C)c1cc(C(F)(F)F)nc(SCCCNC(=O)c2ccco2)n1 | 6.37
Cc1nn(Cc2ccc(C(=O)N3c4ccc(F)cc4CCC3C)o2)c(C)c1Br (stereo not drawn) | 9.71
N#Cc1nc(Cc2ccccc2)oc1NCc1ccccc1Cl | 4.79
COc1ccc(C(=O)C(CN2CCOCC2)c2ccccc2)cc1F (stereo not drawn) | 17.7
CCOC(=O)c1cc2sccc2n1CC(=O)N1CCCc2ccccc21 | 15.1
